# Data reported in ChEMBL document CHEMBL4813921, “Optimization of WZ4003 as NUAK inhibitors against human colorectal cancer” (Eur J Med Chem, 2021).
# Calls of active or inactive are those of the source. No cut-off for these calls is given here.
# What was measured:
# [1] = tested on: SW480; assay: Induction of cell cycle arrest in human SW480 cells assessed as reduction in accumulation at S phase at 10 uM measured after 48 hrs by PI/RNaseA staining based flow cytometry assay; assay type: functional
# [2] = Toxicity against BALB/c-nu/nu mouse xenografted with human SW480 cells assessed as morphological changes in liver at 10 to 20 mg/kg, ip administered every 2 days for 18 days by H and E staining based analysis; assay type: organism-based; conditions: in vivo, 432 h, dose 10-20 mg/kg, time 18 day
# Procedure, shortened: (§1)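 After 18 days of ip dosing every two days in SW480-xenografted nude mice, heart, liver, spleen, lung and kidney harvested, sectioned, HE-stained, examined at ×400.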
# [3] = Toxicity against BALB/c-nu/nu mouse xenografted with human SW480 cells assessed as morphological changes in heart at 10 to 20 mg/kg, ip administered every 2 days for 18 days by H and E staining based analysis; assay type: organism-based; conditions: in vivo, 432 h, dose 10-20 mg/kg, time 18 day; procedure, shortened: as §1
# [4] = tested on: SW480; assay: Antitumour activity against human SW480 cells xenografted in Balb/c-nu/nu mouse assessed as reduction in Ki67 expression in tumor at 10 mg/kg, ip administered every 2 days for 18 days by immunohistochemical assay; assay type: functional, organism-based; conditions: time 18.0 day
# Procedure, shortened: (§2)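 SW480 xenografts in nude mice (n = 6 per group) treated ip every two days for 18 days. Excised tumours sectioned for HE and Ki67 staining, examined at ×400.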
# [5] = tested on: HCT-116; assay: Antiproliferative activity against human HCT-116 cells assessed as reduction in cell viability at 10 uM measured after 1 to 5 days by MTT assay relative to control; assay type: functional, cell-based; conditions: time 1-5 day
# Procedure, shortened: (§3)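 MTT viability read daily over 1–5 days of exposure to 10 μM compound; mean ± SD, n = 3.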
# [6] = tested on: SW480; assay: Induction of apoptosis in human SW480 cells assessed as necrotic cells at 10 uM measured after 48 hrs by Annexin V-FITC/PI staining based flow cytometry method (reference value: 1.4%); assay type: functional
# [7] = tested on: SW480; assay: Antiproliferative activity against human SW480 cells at 2.5 to 10 uM measured after 48 hrs by EdU staining based assay; assay type: functional, cell-based; conditions: dose 2.5-10 µM
# Procedure, shortened: (§4)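 Cells exposed to a range of compound concentrations for 48 h, then EdU click-chemistry staining with DAPI counterstain. Confocal high-content imaging; DAPI-positive nuclei counted as total and EdU-positive as proliferating.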
# [8] = tested on: HCT-116; assay: Induction of cell cycle arrest in human HCT-116 cells assessed as increase in accumulation at G2/M phase at 10 uM measured after 48 hrs by PI/RNaseA staining based flow cytometry assay; assay type: functional
# [9] = tested on: SW480; assay: Induction of apoptosis in human SW480 cells assessed as early apoptotic cells at 10 uM measured after 48 hrs by Annexin V-FITC/PI staining based flow cytometry method (reference value: 2.6%); assay type: functional
# [10] = tested on: SW480; assay: Induction of cell cycle arrest in human SW480 cells assessed as increase in accumulation at G2/M phase at 10 uM measured after 48 hrs by PI/RNaseaA staining based flow cytometry assay; assay type: functional
# [11] = tested on: U2OS; assay: Inhibition of colony formation in human U2OS cells measured after 14 days by crystal violet staining based microcopic analysis; assay type: functional, cell-based; conditions: dose 0.5-2 µM, time 14.0 day
# Procedure, shortened: (§5)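 Clonogenic assay with 14-day exposure to a range of compound concentrations; colonies stained with crystal violet and imaged by microscopy; compared with untreated cells.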
# [12] = tested on: HCT-116; assay: Induction of apoptosis in human HCT-116 cells assessed as late apoptotic cells at 10 uM measured after 48 hrs by Annexin V-FITC/PI staining based flow cytometry method (reference value: 1.6%); assay type: functional
# [13] = tested on: U2OS; assay: Antiproliferative activity against human U2OS cells at 2.5 to 10 uM measured after 48 hrs by EdU staining based assay; assay type: functional, cell-based; conditions: dose 2.5-10 µM; procedure, shortened: as §4
# [14] = tested on: SW480; assay: Induction of apoptosis in human SW480 cells assessed as late apoptotic cells at 10 uM measured after 48 hrs by Annexin V-FITC/PI staining based flow cytometry method (reference value: 2.8%); assay type: functional
# [15] = tested on: U2OS; assay: Antiproliferative activity against human U2OS cells assessed as reduction in cell viability at 10 uM measured after 1 to 5 days by MTT assay; assay type: functional; conditions: time 1-5 day; procedure, shortened: as §3
# [16] = tested on: SW480; assay: Antitumour activity against human SW480 cells xenografted in Balb/c-nu/nu mouse assessed as reduction in Ki67 expression in tumor at 20 mg/kg, ip administered every 2 days for 18 days by immunohistochemical assay; assay type: functional, organism-based; conditions: time 18.0 day; procedure, shortened: as §2
# [17] = target: T1, NUAK family SNF1-like kinase 2 (Homo sapiens) (UniProt Q9H093); assay: Inhibition of NUAK2 (unknown origin) at 10 uM using CHKtide as substrate in presence of ATP measured after 60 mins by ADP-Glo assay
# T1 sequence (whole entry): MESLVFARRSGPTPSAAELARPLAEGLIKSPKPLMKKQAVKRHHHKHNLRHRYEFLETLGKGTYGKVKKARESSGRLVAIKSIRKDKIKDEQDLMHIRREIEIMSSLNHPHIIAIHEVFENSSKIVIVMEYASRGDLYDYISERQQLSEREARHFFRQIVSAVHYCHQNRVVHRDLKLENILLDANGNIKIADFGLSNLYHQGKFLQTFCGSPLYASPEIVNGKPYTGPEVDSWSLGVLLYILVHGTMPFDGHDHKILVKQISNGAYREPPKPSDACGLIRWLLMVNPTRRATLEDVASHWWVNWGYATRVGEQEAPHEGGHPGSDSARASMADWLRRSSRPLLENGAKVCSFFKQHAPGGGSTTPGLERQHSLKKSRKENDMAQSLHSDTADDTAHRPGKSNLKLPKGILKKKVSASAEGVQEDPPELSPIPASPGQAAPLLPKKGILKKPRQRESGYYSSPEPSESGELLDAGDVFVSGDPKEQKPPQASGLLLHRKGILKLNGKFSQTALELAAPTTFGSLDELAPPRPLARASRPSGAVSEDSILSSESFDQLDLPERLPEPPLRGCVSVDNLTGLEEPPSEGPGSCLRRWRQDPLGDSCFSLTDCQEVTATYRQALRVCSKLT
# [18] = tested on: SW480; assay: Induction of cell cycle arrest in human SW480 cells assessed as reduction in accumulation at G1 phase at 10 uM measured after 48 hrs by PI/RNaseaA staining based flow cytometry assay; assay type: functional
# [19] = tested on: SW480; assay: Induction of apoptosis in human SW480 cells assessed as viable cells at 10 uM measured after 48 hrs by Annexin V-FITC/PI staining based flow cytometry method (reference value: 93.2%); assay type: functional; conditions: read-out: Activity
# [20] = tested on: SW480; assay: Antitumour activity against human SW480 cells xenografted in Balb/c-nu/nu mouse assessed as inhibition of tumour volume at 10 to 20 mg/kg, ip administered every 2 days for 18 days; assay type: functional, organism-based; conditions: dose 10-20 mg/kg, time 18.0 day
# Procedure, shortened: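 SW480 xenografts in nude mice, randomized at 100 mm3 tumour volume into four groups of six. Dosed ip at 10 or 20 mg/kg every two days for 18 days, with vehicle group. Tumour volume and body weight recorded every two days; tumours weighed at end; means ± SD (n = 6).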
# [21] = tested on: U2OS; assay: Induction of apoptosis in human U2OS cells assessed as necrotic cells at 10 uM measured after 48 hrs by Annexin V-FITC/PI staining based flow cytometry method (reference value: 0.4%); assay type: functional
# [22] = tested on: SW480; assay: Inhibition of colony formation in human SW480 cells measured after 14 days by crystal violet staining based microcopic analysis; assay type: functional, cell-based; conditions: dose 0.5-2 µM, time 14.0 day; procedure, shortened: as §5
smiles,measurement,setting,value
CCC(=O)Nc1cccc(Oc2nc(Nc3ccc(N4CCN(C)CC4)cc3)ncc2Cl)c1,Activity,[1],Active
same,Activity,[2],Non-Toxic
same,Activity,[3],Non-Toxic
same,Activity,[4],Active
same,Activity,[5],Active
same,Activity,[6],3.3%
same,Activity,[7],Active
same,Activity,[8],Active
same,Activity,[9],16.2%
same,Activity,[10],Active
same,inhibition,[11],Dose-Dependent Effect
same,Activity,[12],10%
same,Activity,[13],Active
same,Activity,[14],10.8%
same,inhibition at 10 µM,[15],67.2%
same,Activity,[16],Active
same,inhibition,[17],82.5%
same,Activity,[18],Active
same,viability at 10 µM,[19],69.8%
same,Activity,[20],Active
same,Activity,[21],0.6%
same,inhibition,[22],Dose-Dependent Effect
